Legend:
Type in all cases: cell-based, human
HaCaT cells [1] = assay: cell death assay; settings: IAB added with carvacrol 300 μmol/L; 12 h
Summary of the method: (§1)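 HEK293 cells 12 h after hTRPV3 transfection, or HaCaT cells, were seeded in six-well plates, randomly split into 6 groups, and treated 12 h in culture medium. Cells were detached with 0.25% trypsin (HEK293 1 min; HaCaT 7 min), centrifuged, and stained 30 min in PBS with Hoechst and PI. Five random fields per group were imaged. Death ratio = PI-labelled over Hoechst-labelled nuclei, averaged over five images; n = 4.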

[2] = test system: HEK293 cells expressing hTRPV3; assay: cell death assay; settings: 12 h, n = 4
Summary of the method: as §1

HaCaT cells [3] = assay: cell proliferation MTT assay, HaCaT cells; settings: IAB at 10 and 100 μmol/L with carvacrol 300 μmol/L, 24 h
Summary of the method: (§2)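 hTRPV3-transfected HEK293 or HaCaT cells were plated at 5 × 10^3 per well for 24 h, then exposed 24 h to TRPV3 activator and/or inhibitor in culture medium. MTT (5 mg/mL solution) was added for 4 h. Medium was removed, formazan dissolved in DMSO, and absorbance read at 490 nm.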

[4] = test system: HEK293 cells expressing hTRPV3; assay: cell proliferation MTT assay, HEK293 cells transfected with hTRPV3; settings: IAB at 10 and 100 μmol/L with carvacrol 300 μmol/L, 24 h
Summary of the method: as §2

SMILES: O=C(/C=C/c1ccc(O)c(O)c1)O[C@@H]1[C@H](O)C[C@@](O)(C(=O)O)C[C@H]1OC(=O)/C=C/c1ccc(O)c(O)c1 [IAB, isochlorogenic acid B]
- HaCaT cell death (HaCaT cells [1]): dose-dependent reduction of HaCaT cell death
- cell death ratio ([2]; IAB 10 μmol/L with carvacrol 300 μmol/L): 11.7 ± 0.9%
- cell death ratio ([2]; IAB 100 μmol/L with carvacrol 300 μmol/L): 9.9 ± 1.2%
- reversal of overactive TRPV3-induced inhibition of cell proliferation (HaCaT cells [3]): significantly reversed
- reversal of overactive TRPV3-induced inhibition of cell proliferation [4]: significantly reversed

— paper PMC8897028 (Acta Pharmaceutica Sinica. B, 2021)
